Active and inactive are the calls of the source. The calls are words filed in the database; no cut-off is given here.
Key:
[1] = Antiproliferative activity against human WM3211 cells after 3 days by SRB assay; type: functional; settings: read-out: ED50 (the source's name)
Summary of the method: (§1)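 WM3211 or WM793 melanoma cells in high-glucose DMEM with 8% Fetal Clone III, 3.5% horse serum and 5 mM Glutamax. Seeded at 20,000 cells/ml and rested 24 h. Serial 1:1 dilutions from 2 mg/ml DMSO stocks, incubated 72 h. Vehicle 0.2% DMSO. Cells fixed and stained with 0.5% SRB, dye eluted in Tris pH 10, A540 read. ED50 is the 50%-of-vehicle value taken from mean curves of three independent experiments.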

[2] = Antiproliferative activity against human WM793 cells after 3 days by SRB assay; type: functional; settings: read-out: ED50 (the source's name); summary of the method: as §1
WM3211 [3] = assay: Induction of apoptosis in human WM3211 cells assessed as mitochondrial depolarization upto 4 ug/ml by flow cytometry; type: functional, cell-based
Summary of the method: (§2)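 Cells suspended at 30,000 cells/ml in culture medium and exposed to compound at the single top test concentration for 5 h. TMRM added to 100 nM final for a further 60 min, then analysed by flow cytometry without medium replacement. Fluorescence given as percent of the DMSO vehicle control for each line. Mean of three independent experiments, SEM.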

WM3211 [4] = assay: Induction of apoptosis in human WM3211 cells assessed as change in mitochondrial morphology upto 4 ug/ml by flow cytometry; type: functional, cell-based
WM793 [5] = assay: Induction of apoptosis in human WM793 cells assessed as reduction in mitochondrial polarization upto 4 ug/ml by flow cytometry; type: functional, cell-based; summary of the method: as §2
WM3211 [6] = assay: Induction of apoptosis in human WM3211 cells assessed as change in fluorescence intensity using TMRM labeling by flow cytometry; type: functional, cell-based; summary of the method: as §2
WM793 [7] = assay: Induction of apoptosis in human WM793 cells assessed as change in fluorescence intensity using TMRM labeling by flow cytometry; type: functional, cell-based; summary of the method: as §2
WM3211 [8] = assay: Induction of apoptosis in human WM3211 cells assessed as mitochondrial fragmentation upto 4 ug/ml by flow cytometry; type: functional, cell-based
WM793 [9] = assay: Induction of apoptosis in human WM793 cells assessed as mitochondrial fragmentation upto 4 ug/ml by flow cytometry; type: functional, cell-based
WM793 [10] = assay: Induction of apoptosis in human WM793 cells assessed as vacuolization upto 4 ug/ml by flow cytometry; type: functional, cell-based
[11] = Antiproliferative activity against human WM3211 cells at 4 ug/ml after 3 days by SRB assay; type: functional
Summary of the method: (§3)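 SRB proliferation in WM3211 or WM793 cells at the top concentration of the dilution series, after three days of exposure. Cells seeded at 20,000 cells/ml, with compound added after 24 h recovery. Vehicle control 0.2% DMSO. Growth read as A540 of Tris-eluted SRB and expressed as percent of vehicle control.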

[12] = Antiproliferative activity against human WM793 cells at 4 ug/ml after 3 days by SRB assay; type: functional; summary of the method: as §3

Structure (SMILES)	EC50 ([1]; Homo sapiens, WM3211, 72 h) [nM]	EC50 ([2]; Homo sapiens, WM793, 72 h) [nM]	Activity (WM3211 [3])	Activity (WM3211 [4])	Activity (WM793 [5])	Activity (WM3211 [6])	Activity (WM793 [7])	also measured
C=C(C)[C@@H]1CC[C@]2(COC(=O)C[n+]3ccc(N(C)C)cc3)CC[C@]3(C)[C@H](CC[C@@H]4[C@@]5(C)CC[C@H](OC(=O)C[n+]6ccc(N(C)C)cc6)C(C)(C)[C@@H]5CC[C@]43C)[C@@H]12 [listing 1 of 3 here]	400	400	–	–	–	–	–	–
C=C(C)[C@@H]1CC[C@]2(CO)CC[C@]3(C)[C@H](CC[C@@H]4[C@@]5(C)CC[C@H](OC(=O)C[n+]6ccc(N(C)C)cc6)C(C)(C)[C@@H]5CC[C@]43C)[C@@H]12 [listing 1 of 3 here]	–	–	–	–	–	–	–	EC50 [1]: 300 nM; EC50 [2]: 1900 nM
C=C(C)[C@@H]1CC[C@]2(COC(=O)C[n+]3ccc(N(C)C)cc3)CC[C@]3(C)[C@H](CC[C@@H]4[C@@]5(C)CC[C@H](OC(=O)C[n+]6ccc(N(C)C)cc6)C(C)(C)[C@@H]5CC[C@]43C)[C@@H]12 [listing 2 of 3 here]	–	–	–	–	–	–	–	EC50 [1]: 500 nM; EC50 [2]: 500 nM
C=C(C[n+]1ccc(N(C)C)cc1)[C@@H]1CC[C@]2(COC(=O)C(C)[n+]3ccc(N(C)C)cc3)CC[C@]3(C)[C@H](CC[C@@H]4[C@@]5(C)CC[C@H](OC(=O)C(C)[n+]6ccc(N(C)C)cc6)C(C)(C)[C@@H]5CC[C@]43C)[C@@H]12 (stereo partly drawn) [listing 1 of 3 here]	–	–	–	–	–	–	–	EC50 [1]: > 3800 nM; EC50 [2]: > 3800 nM
C=C(C[n+]1ccc(N(C)C)cc1)[C@@H]1CC[C@]2(C(=O)O)CC[C@]3(C)[C@H](CC[C@@H]4[C@@]5(C)CC[C@H](OC(=O)C[n+]6ccc(N(C)C)cc6)C(C)(C)[C@@H]5CC[C@]43C)[C@@H]12 [listing 1 of 3 here]	> 4400	> 4400	–	–	–	–	–	–
C=C(C)[C@@H]1CC[C@]2(COC(=O)CCC[n+]3ccc(N(C)C)cc3)CC[C@]3(C)[C@H](CC[C@@H]4[C@@]5(C)CC[C@H](OC(=O)CCC[n+]6ccc(N(C)C)cc6)C(C)(C)[C@@H]5CC[C@]43C)[C@@H]12	700	1300	Active	Active	Active	Active	–	–
C=C(C[n+]1ccc(N(C)C)cc1)[C@@H]1CC[C@]2(C(=O)O)CC[C@]3(C)[C@H](CC[C@@H]4[C@@]5(C)CC[C@H](OC(=O)C[n+]6ccc(N(C)C)cc6)C(C)(C)[C@@H]5CC[C@]43C)[C@@H]12 [listing 2 of 3 here]	–	–	inactive	inactive	–	Active	Active	–
C=C(C)[C@@H]1CC[C@]2(COC(=O)C(CC)[n+]3ccc(N(C)C)cc3)CC[C@]3(C)[C@H](CC[C@@H]4[C@@]5(C)CC[C@H](OC(=O)C(CC)[n+]6ccc(N(C)C)cc6)C(C)(C)[C@@H]5CC[C@]43C)[C@@H]12 (stereo partly drawn)	300	500	Active	–	Active	–	Active	Activity (WM3211 [8]): Active; Activity (WM793 [9]): Active
C=C(C)[C@@H]1CC[C@]2(COC(=O)C(C)[n+]3ccc(N(C)C)cc3)CC[C@]3(C)[C@H](CC[C@@H]4[C@@]5(C)CC[C@H](OC(=O)C(C)[n+]6ccc(N(C)C)cc6)C(C)(C)[C@@H]5CC[C@]43C)[C@@H]12 (stereo partly drawn)	500	500	Active	–	Active	–	Active	Activity (WM3211 [8]): Active; Activity (WM793 [9]): Active
C=C(C[n+]1ccc(N(C)C)cc1)[C@@H]1CC[C@]2(COC(=O)C(C)[n+]3ccc(N(C)C)cc3)CC[C@]3(C)[C@H](CC[C@@H]4[C@@]5(C)CC[C@H](OC(=O)C(C)[n+]6ccc(N(C)C)cc6)C(C)(C)[C@@H]5CC[C@]43C)[C@@H]12 (stereo partly drawn) [listing 2 of 3 here]	> 3500	> 3500	–	–	–	–	–	–
C=C(C[n+]1ccc(N(C)C)cc1)[C@@H]1CC[C@]2(C(=O)O)CC[C@]3(C)[C@H](CC[C@@H]4[C@@]5(C)CC[C@H](O)C(C)(C)[C@@H]5CC[C@]43C)[C@@H]12	> 6100	> 6100	inactive	inactive	–	Active	Active	–
C=C(C)[C@@H]1CC[C@]2(COC(=O)C(C)[n+]3ccc(N(C)C)cc3)CC[C@]3(C)[C@H](CC[C@@H]4[C@@]5(C)CC[C@H](O)C(C)(C)[C@@H]5CC[C@]43C)[C@@H]12 (stereo partly drawn)	800	2600	Active	Active	–	Active	–	–
C=C(C[n+]1ccc(N(C)C)cc1)[C@@H]1CC[C@]2(C(=O)O)CC[C@]3(C)[C@H](CC[C@@H]4[C@@]5(C)CC[C@H](OC(=O)C[n+]6ccc(N(C)C)cc6)C(C)(C)[C@@H]5CC[C@]43C)[C@@H]12 [listing 3 of 3 here]	–	–	–	–	–	–	–	EC50 [1]: > 4700 nM; EC50 [2]: > 4700 nM
C=C(C)[C@@H]1CC[C@]2(CO)CC[C@]3(C)[C@H](CC[C@@H]4[C@@]5(C)CC[C@H](OC(=O)C[n+]6ccc(N(C)C)cc6)C(C)(C)[C@@H]5CC[C@]43C)[C@@H]12 [listing 2 of 3 here]	–	–	Active	Active	Active	–	–	Activity (WM793 [10]): Active
C=C(C)[C@@H]1CC[C@]2(CO)CC[C@]3(C)[C@H](CC[C@@H]4[C@@]5(C)CC[C@H](OC(=O)C[n+]6ccc(N(C)C)cc6)C(C)(C)[C@@H]5CC[C@]43C)[C@@H]12 [listing 3 of 3 here]	600	2500	–	–	–	–	–	–
C=C(C)[C@@H]1CC[C@]2(COC(=O)C[n+]3ccc(N(C)C)cc3)CC[C@]3(C)[C@H](CC[C@@H]4[C@@]5(C)CC[C@H](OC(=O)C[n+]6ccc(N(C)C)cc6)C(C)(C)[C@@H]5CC[C@]43C)[C@@H]12 [listing 3 of 3 here]	–	–	Active	–	Active	–	Active	Activity (WM3211 [8]): Active; Activity (WM793 [9]): Active
C=C(C)[C@@H]1CC[C@]2(C(=O)O)CC[C@]3(C)[C@H](CC[C@@H]4[C@@]5(C)CC[C@H](OC(=O)C[n+]6ccc(N(C)C)cc6)C(C)(C)[C@@H]5CC[C@]43C)[C@@H]12.[Br-]	2600	5700	–	Active	–	Active	Active	Activity [11]: 40%; Activity [12]: 40%
C=C(C)[C@@H]1CC[C@]2(COC(=O)CC[n+]3ccc(N(C)C)cc3)CC[C@]3(C)[C@H](CC[C@@H]4[C@@]5(C)CC[C@H](OC(=O)CC[n+]6ccc(N(C)C)cc6)C(C)(C)[C@@H]5CC[C@]43C)[C@@H]12	600	800	Active	–	Active	–	Active	Activity (WM3211 [8]): Active; Activity (WM793 [9]): Active
C=C(C[n+]1ccc(N(C)C)cc1)[C@@H]1CC[C@]2(COC(=O)C(C)[n+]3ccc(N(C)C)cc3)CC[C@]3(C)[C@H](CC[C@@H]4[C@@]5(C)CC[C@H](OC(=O)C(C)[n+]6ccc(N(C)C)cc6)C(C)(C)[C@@H]5CC[C@]43C)[C@@H]12 (stereo partly drawn) [listing 3 of 3 here]	–	–	inactive	inactive	–	Active	Active	–

From ChEMBL document CHEMBL1212901, “Dimethylaminopyridine derivatives of lupane triterpenoids are potent disruptors of mitochondrial structure and function” (2010)
